# Laboratory results as given in ChEMBL document CHEMBL1132940, “Pharmacophore/receptor models for GABA(A)/BzR subtypes (alpha1beta3gamma2, alpha5beta3gamma2, and alpha6beta3gamma2) via a comprehensive ligand-mapping approach” (J Med Chem, 2000).
# What was measured:
# [1] = target: T1, GABA-A receptor; alpha-3/beta-3/gamma-2 (Homo sapiens, UniProt P18507+P28472+P34903); assay: Binding affinity for human recombinant gamma-aminobutyric-acid (GABA) A receptor alpha-3-beta-3-gamma-2; format: protein-complex assay
# T1 sequence (P18507 whole entry): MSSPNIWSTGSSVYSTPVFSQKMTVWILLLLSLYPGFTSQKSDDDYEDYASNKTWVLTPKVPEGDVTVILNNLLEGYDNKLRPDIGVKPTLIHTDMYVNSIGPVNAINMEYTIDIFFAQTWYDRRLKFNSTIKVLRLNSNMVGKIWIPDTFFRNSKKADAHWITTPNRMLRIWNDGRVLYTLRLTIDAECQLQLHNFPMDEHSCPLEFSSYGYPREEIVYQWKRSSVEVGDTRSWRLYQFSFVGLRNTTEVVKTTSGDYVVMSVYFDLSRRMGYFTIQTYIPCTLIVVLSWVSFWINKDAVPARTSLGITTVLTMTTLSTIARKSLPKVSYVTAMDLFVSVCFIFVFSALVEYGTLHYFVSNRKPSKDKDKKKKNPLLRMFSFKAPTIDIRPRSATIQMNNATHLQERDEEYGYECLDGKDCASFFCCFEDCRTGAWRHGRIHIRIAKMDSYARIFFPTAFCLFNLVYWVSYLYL
# T1 sequence (P28472 whole entry): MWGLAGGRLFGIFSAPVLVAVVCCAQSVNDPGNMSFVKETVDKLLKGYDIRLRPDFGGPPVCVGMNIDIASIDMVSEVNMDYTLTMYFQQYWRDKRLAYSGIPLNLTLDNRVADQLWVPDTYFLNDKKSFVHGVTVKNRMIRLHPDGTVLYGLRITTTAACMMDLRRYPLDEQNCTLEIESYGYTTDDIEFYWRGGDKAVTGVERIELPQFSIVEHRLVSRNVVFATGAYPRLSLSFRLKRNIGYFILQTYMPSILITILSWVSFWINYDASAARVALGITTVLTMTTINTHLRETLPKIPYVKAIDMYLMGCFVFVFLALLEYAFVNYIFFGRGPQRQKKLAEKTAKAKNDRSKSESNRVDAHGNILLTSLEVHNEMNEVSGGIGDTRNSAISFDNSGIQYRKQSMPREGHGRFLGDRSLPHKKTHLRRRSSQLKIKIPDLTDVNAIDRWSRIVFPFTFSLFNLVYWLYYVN
# T1 sequence (P34903 whole entry): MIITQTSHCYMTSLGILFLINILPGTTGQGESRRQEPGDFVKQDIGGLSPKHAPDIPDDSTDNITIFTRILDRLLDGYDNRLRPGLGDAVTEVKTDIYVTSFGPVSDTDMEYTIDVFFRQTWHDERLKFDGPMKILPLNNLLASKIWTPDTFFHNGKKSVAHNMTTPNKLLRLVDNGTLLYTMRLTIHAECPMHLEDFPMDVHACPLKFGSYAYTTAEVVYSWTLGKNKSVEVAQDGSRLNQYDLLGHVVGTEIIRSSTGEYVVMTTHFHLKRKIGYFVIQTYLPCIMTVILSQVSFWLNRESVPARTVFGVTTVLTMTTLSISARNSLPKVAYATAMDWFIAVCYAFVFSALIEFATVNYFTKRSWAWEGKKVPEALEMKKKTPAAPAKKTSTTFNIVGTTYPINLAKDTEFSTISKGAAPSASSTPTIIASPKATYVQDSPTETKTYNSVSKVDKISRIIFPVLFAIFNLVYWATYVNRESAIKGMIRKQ
# [2] = target: T2, GABA-A receptor; alpha-5/beta-3/gamma-2 (Homo sapiens, UniProt P18507+P28472+P31644); assay: Binding affinity for human recombinant gamma-aminobutyric-acid (GABA) A receptor alpha-5-beta-3-gamma-2; format: protein-complex assay
# T2 sequence (P18507 whole entry): T1 sequence (P18507 whole entry)
# T2 sequence (P28472 whole entry): T1 sequence (P28472 whole entry)
# T2 sequence (P31644 whole entry): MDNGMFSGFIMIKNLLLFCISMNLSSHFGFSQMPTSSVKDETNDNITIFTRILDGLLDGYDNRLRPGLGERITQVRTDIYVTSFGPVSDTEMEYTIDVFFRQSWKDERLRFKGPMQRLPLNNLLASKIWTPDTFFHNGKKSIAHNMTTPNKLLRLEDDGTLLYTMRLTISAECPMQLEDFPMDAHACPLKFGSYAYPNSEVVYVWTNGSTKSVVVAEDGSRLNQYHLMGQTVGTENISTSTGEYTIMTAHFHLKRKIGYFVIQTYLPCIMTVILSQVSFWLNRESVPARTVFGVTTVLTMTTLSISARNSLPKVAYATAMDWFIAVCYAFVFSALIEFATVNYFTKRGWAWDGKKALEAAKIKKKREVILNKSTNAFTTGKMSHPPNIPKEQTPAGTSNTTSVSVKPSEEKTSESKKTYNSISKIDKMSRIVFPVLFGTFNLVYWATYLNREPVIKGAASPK
# [3] = target: T3, GABA-A receptor; alpha-1/beta-3/gamma-2 (Homo sapiens, UniProt P14867+P18507+P28472); assay: Binding affinity for human recombinant gamma-aminobutyric-acid (GABA) A receptor alpha-1-beta-3-gamma-2; format: protein-complex assay
# T3 sequence (P14867 whole entry): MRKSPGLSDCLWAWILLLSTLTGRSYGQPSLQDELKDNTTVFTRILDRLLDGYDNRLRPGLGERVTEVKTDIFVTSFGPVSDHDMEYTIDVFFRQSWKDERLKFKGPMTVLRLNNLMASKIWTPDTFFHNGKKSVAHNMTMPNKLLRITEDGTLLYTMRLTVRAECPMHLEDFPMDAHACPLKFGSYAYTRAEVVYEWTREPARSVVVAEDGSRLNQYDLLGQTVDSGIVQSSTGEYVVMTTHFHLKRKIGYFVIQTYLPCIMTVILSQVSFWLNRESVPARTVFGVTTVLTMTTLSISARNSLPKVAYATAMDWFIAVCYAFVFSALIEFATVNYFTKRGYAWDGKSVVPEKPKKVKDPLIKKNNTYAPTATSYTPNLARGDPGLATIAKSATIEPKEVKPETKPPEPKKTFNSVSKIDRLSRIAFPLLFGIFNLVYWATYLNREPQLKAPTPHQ
# T3 sequence (P18507 whole entry): T1 sequence (P18507 whole entry)
# T3 sequence (P28472 whole entry): T1 sequence (P28472 whole entry)
# [4] = Selectivity ratio of alpha1 beta-3 gamma2 GABA A / BzR and alpha5 beta-3 gamma2 GABA A / BzR
# [5] = target: GABA-A receptor; alpha-6/beta-3/gamma-2 (Homo sapiens, UniProt P18507+P28472+Q16445); assay: Binding affinity for human recombinant gamma-aminobutyric-acid (GABA) A receptor alpha-6-beta-3-gamma-2; format: protein-complex assay
# Chain of GABA-A receptor; alpha-6/beta-3/gamma-2 (Q16445 whole entry, one chain of several): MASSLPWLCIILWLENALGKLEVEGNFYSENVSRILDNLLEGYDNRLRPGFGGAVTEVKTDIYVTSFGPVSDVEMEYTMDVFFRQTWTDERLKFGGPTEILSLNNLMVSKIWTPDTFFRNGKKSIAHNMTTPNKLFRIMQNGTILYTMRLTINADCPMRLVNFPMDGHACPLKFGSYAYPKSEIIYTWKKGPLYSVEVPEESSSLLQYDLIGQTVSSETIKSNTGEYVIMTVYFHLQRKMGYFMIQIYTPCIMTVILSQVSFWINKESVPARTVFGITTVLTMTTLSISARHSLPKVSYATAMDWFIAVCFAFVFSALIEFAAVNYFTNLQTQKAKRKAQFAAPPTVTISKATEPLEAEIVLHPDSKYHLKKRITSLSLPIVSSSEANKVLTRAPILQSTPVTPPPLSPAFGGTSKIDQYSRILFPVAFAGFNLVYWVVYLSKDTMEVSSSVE
# Procedure, shortened: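 Ltk⁻ cells expressing human α6β3γ2 were harvested by scraping into PBS, centrifuged at 3000g and resuspended in 10 mM KH₂PO₄/100 mM KCl (pH 7.4). Incubation was 1 h at 4 °C with filter harvest and scintillation counting.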
# [6] = target: T4, GABA-A receptor; alpha-2/beta-3/gamma-2 (Homo sapiens, UniProt P18507+P28472+P47869); assay: Binding affinity to human recombinant gamma-aminobutyric-acid (GABA) A receptor alpha-2-beta-3-gamma-2; format: protein-complex assay
# T4 sequence (P18507 whole entry): T1 sequence (P18507 whole entry)
# T4 sequence (P28472 whole entry): T1 sequence (P28472 whole entry)
# T4 sequence (P47869 whole entry): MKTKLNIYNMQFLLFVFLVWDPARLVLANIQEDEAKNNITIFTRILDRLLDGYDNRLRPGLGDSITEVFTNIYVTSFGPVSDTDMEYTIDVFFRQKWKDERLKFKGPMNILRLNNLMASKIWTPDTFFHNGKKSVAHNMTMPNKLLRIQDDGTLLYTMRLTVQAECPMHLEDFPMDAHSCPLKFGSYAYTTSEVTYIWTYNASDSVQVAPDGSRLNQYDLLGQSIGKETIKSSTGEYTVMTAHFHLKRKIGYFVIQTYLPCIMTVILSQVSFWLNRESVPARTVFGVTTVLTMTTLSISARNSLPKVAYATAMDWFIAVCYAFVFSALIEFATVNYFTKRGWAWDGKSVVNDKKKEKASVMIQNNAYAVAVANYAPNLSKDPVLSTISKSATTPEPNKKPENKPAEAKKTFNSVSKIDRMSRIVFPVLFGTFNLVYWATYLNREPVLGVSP
# [7] = target: T3, GABA-A receptor; alpha-1/beta-3/gamma-2; assay: Binding affinity towards human GABA-A receptor alpha-1-beta-3-gamma-2 subunits; format: protein-complex assay
SMILES,Ki [1],Ki [2],Ki [3],Ratio [4],Ki [5],Ki [6],Ki [7]
CN1C(=O)CN=C(c2ccccc2)c2cc(C#C[Si](C)(C)C)ccc21,203 nM,63 nM,94 nM,1.49,> 3000 nM,73 nM,–
O=C1CN=C(c2cccs2)c2cc(F)ccc2N1,405 nM,150 nM,175 nM,1.17,> 300 nM,335 nM,–
C#Cc1ccc2c(c1)C(c1ccccc1)=NCC(=O)N2C,47.4 nM,6.8 nM,76.3 nM,11.2,> 3000 nM,42.1 nM,–
CN1C(=O)CN=C(c2cccs2)c2cc(Cl)ccc21,13.4 nM,11.5 nM,19.2 nM,1.7,> 300 nM,13.2 nM,–
CN1C(=O)CN=C(c2ccccc2)c2ccccc21,318 nM,96 nM,81 nM,0.84,> 3000 nM,138 nM,–
CCOC(=O)c1ncn2c1CN(C)C(=O)c1ccccc1-2 [RO-147437],1.1 nM,0.4 nM,1.2 nM,3,> 300 nM,2 nM,–
CN1C(=O)CN=C(c2cccs2)c2cc(F)ccc21,205 nM,65.5 nM,141 nM,2.15,> 300 nM,215 nM,–
CC(C)(C)C(=O)Oc1ccc2c(c1)[nH]c1c3c4ccccc4nc-3c[nH]c12,–,> 3000 nM,–,–,> 10000 nM,–,156 nM
O=C1CN=C(c2ccccc2)c2ccccc2N1 [RO-052921],350 nM,140 nM,286 nM,2.04,> 3000 nM,233 nM,–
CN1C(=O)CN=C(c2ccccc2)c2cc(C#N)ccc21,350 nM,265 nM,320 nM,1.2,> 3000 nM,310 nM,–
CN1C(=O)CN=C(c2ccccc2)c2cc(Br)ccc21,31 nM,7.7 nM,9.4 nM,1.22,> 3000 nM,9.3 nM,–
O=C1C2C=Nc3ccccc3C2=NN1c1ccccc1 (stereo not drawn) [CGS-8216],0.12 nM,0.25 nM,0.05 nM,–,17 nM,0.08 nM,–
CCOC(=O)c1[nH]cc2nc3ccc(OC)cc3c-2c1CC,2.8 nM,1 nM,1.6 nM,–,> 1000 nM,2.9 nM,–
Clc1cc2c(cn1)[nH]c1ccccc12,126 nM,1000 nM,60.4 nM,–,> 10000 nM,125 nM,–
